What was measured:
Rattus norvegicus [1] = assay: Ability of intraperitoneally administered compound to antagonise apomorphine-induced aggression in male rats.; format: functional
Procedure, shortened: (§1)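 Male rats were dosed ip or orally as solutions or fine dispersions in water or 0.5% methylcellulose. Apomorphine-induced fighting between paired animals was scored 1 h after dosing, and stereotyped behavior was noted. Five pairs were used per dose. ED50 is the dose that cut fighting time by 50%, estimated approximately from two or three bracketing doses, and has no standard error.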

Rattus norvegicus [2] = assay: Antagonists of apomorphine-induced aggression in male rats, administered perorally; format: functional; procedure, shortened: as §1
Rattus norvegicus [3] = assay: Inhibition of apomorphine-induced aggression in male rats after intraperitoneal administration of 25 mg/kg of compound; format: functional; details: ip
Procedure, shortened: (§2)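 Male rats received a single screening dose, given in water or 0.5% methylcellulose as a solution or fine dispersion. Apomorphine-induced fighting in paired animals was observed starting 1 h after dosing, with five pairs per dose. The value is percent inhibition of fighting time at that dose. Stereotyped behavior was recorded during the fighting observation.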

Rattus norvegicus [4] = assay: Compounds were tested for their ability to antagonise apomorphine-induced aggression in male rats. compound was administered perorally.; format: functional; details: po; procedure, shortened: as §1
Rattus norvegicus [5] = assay: Inhibition of apomorphine-induced aggression in male rats after peroral administration of 25 mg/kg of compound; format: functional; details: route oral; procedure, shortened: as §2
Rattus norvegicus [6] = assay: Ability of intraperitoneally administered compound (25 mg/kg) to antagonise apomorphine-induced aggression in male rats; d indicates toxic at 25 mg/Kg; format: functional, organism-based
[7] = Rattus norvegicus, ip, read-out: ED50
[8] = Rattus norvegicus, po, read-out: ED50

SMILES | ED50 (Rattus norvegicus [1]; [7]) [mg/kg] | ED50 (Rattus norvegicus [2]; [8]) [mg/kg] | also measured
CCN(c1ncnc2c1ncn2CC1CC1)C1CC1 | 20 | – | –
CN(C)c1ncnc2c1ncn2Cc1cccc(NC(=O)C(N)Cc2ccccc2)c1 (stereo not drawn) | 27 | 96 | –
CCN(CC)c1ncnc2c1ncn2CC1CC1 | – | – | inhibition in vivo at 25 mg/kg (Rattus norvegicus [3]): 0%
CCCCn1cnc2c(NC3CC3)ncnc21 | 18 | – | –
CN(C)c1ncnc2c1ncn2Cc1cccc(N)c1 | 23 | 58 | –
CSCn1cnc2c(NC3CC3)ncnc21 | 23 | – | –
CN(C)c1ncnc2c1ncn2C1CC1 | 9 | 25 | –
CCCn1cnc2c(N(C)C)ncnc21 | 14 | 15 | –
CCCn1cnc2c(NC3CC3)ncnc21 | 6 | – | –
O=CN(c1ncnc2c1ncn2CC1CC1)C1CC1 | 8 | 30 | –
c1nc(NC2CCC2)c2ncn(CC3CC3)c2n1 | – | – | inhibition in vivo at 25 mg/kg (Rattus norvegicus [3]): 0%
CC(C1CC1)n1cnc2c(NC3CC3)ncnc21 (stereo in doubt; 60) | – | – | ED50 (Rattus norvegicus [2]): 9 mg/kg; ED50 (Rattus norvegicus [1]): 2 mg/kg
FC(F)(F)c1nc(NC2CC2)c2ncn(CC3CC3)c2n1 | 0.9 | 2 | –
CCCCCn1cnc2c(N(C)C)ncnc21 | – | – | inhibition in vivo at 25 mg/kg (Rattus norvegicus [3]): 0%
CCN(C)c1ncnc2c1ncn2CC1CC1 | 12.5 | – | –
CCC(C)n1cnc2c(N(C)C)ncnc21 (stereo not drawn) | 14 | – | –
CNc1nc(NC2CC2)c2ncn(CC3CC3)c2n1 | 3 | 12.5 | –
CC(=O)N(c1ncnc2c1ncn2C1CC1)C1CC1 | – | – | inhibition in vivo at 25 mg/kg (Rattus norvegicus [3]): 22%
CC(C1CC1)n1cnc2c(NC3CC3)ncnc21 (stereo in doubt; 59) | – | – | ED50 (Rattus norvegicus [2]): 25 mg/kg; ED50 (Rattus norvegicus [1]): 4.5 mg/kg
COc1nc(NC2CC2)c2ncn(CC3CC3)c2n1 | – | – | ED50 (Rattus norvegicus [4]): 3.7 mg/kg
O=CN(c1ncnc2c1ncn2C1CCC1)C1CC1 | 20 | – | inhibition in vivo at 25 mg/kg (Rattus norvegicus [5]): 0%
CC(C1CC1)n1cnc2c(NC3CC3)ncnc21 (stereo in doubt; 61) | – | – | ED50 (Rattus norvegicus [2]): >25 mg/kg; ED50 (Rattus norvegicus [1]): 12.5 mg/kg
CCNc1ncnc2c1ncn2CC1CC1 | 22 | – | –
CCn1cnc2c(N(C)C)ncnc21 | 15 | – | –

SMILES | ED50 (Rattus norvegicus [1]; [7]) [mg/kg] | ED50 (Rattus norvegicus [2]; [8]) [mg/kg] | also measured
c1nc(NC2CC2)c2ncn(CC3CCCC3)c2n1 | 15 | – | –
CN(C)c1ncnc2c1ncn2Cc1ccc(O)cc1 | – | – | inhibition in vivo at 25 mg/kg (Rattus norvegicus [3]): 0%
CCC(C)n1cnc2c(NC3CC3)ncnc21 (stereo not drawn) | 13.5 | – | –
CN(C)c1ncnc2c1ncn2CC1CCC1 | 8 | – | –
c1nc(NC2CC2)c2ncn(C3CCCC3)c2n1 | – | – | ED50 (Rattus norvegicus [6]): Toxic
CC(C1CC1)n1cnc2c(N(C=O)C3CC3)ncnc21 (stereo not drawn) | 2.5 | 7.5 | –
c1ccc(Nc2ncnc3c2ncn3CC2CC2)cc1 | – | – | inhibition in vivo at 25 mg/kg (Rattus norvegicus [3]): 0%
CN(C)c1ncnc2c1ncn2Cc1ccccc1 | 15 | 52 | –
CN(C)c1ncnc2c1ncn2C1CCCC1 | – | – | inhibition in vivo at 25 mg/kg (Rattus norvegicus [3]): 27%
CN(C)c1ncnc2c1ncn2Cc1ccc(N)cc1 | 17 | – | –
CC(C)n1cnc2c(NC3CC3)ncnc21 | 4 | 30 | –
CN(C)c1ncnc2c1ncn2Cc1ccccc1F | 37 | – | –
CNc1ncnc2c1ncn2CC1CC1 | 12 | – | inhibition in vivo at 25 mg/kg (Rattus norvegicus [5]): 38%
CN(C)c1ncnc2c1ncn2C1CCC1 | 11 | 26 | –
CC(C)N(C)c1ncnc2c1ncn2CC1CC1 | – | – | inhibition in vivo at 25 mg/kg (Rattus norvegicus [3]): 32%
CN(c1ncnc2c1ncn2CC1CC1)C1CC1 | 7.5 | 35 | –
Clc1nc(NC2CC2)c2ncn(CC3CC3)c2n1 | 2.5 | 4 | –
c1nc(NC2CC2)c2ncn(C3CCC3)c2n1 | 19 | – | –
c1nc(NCC2CC2)c2ncn(CC3CC3)c2n1 | – | – | inhibition in vivo at 25 mg/kg (Rattus norvegicus [3]): 28%
c1nc(N2CCCCC2)c2ncn(CC3CC3)c2n1 | – | – | inhibition in vivo at 25 mg/kg (Rattus norvegicus [3]): 28%
CN(C)c1ncnc2c1ncn2Cc1cccc(Cl)c1 | 50 | – | –
CCCCn1cnc2c(N(C)C)ncnc21 | 10 | – | –
COc1ccc(Cn2cnc3c(N(C)C)ncnc32)cc1 | 58 | – | –
CN(C)c1ncnc2c1ncn2C1CCCCCC1 | – | – | inhibition in vivo at 25 mg/kg (Rattus norvegicus [3]): 0%

SMILES | ED50 (Rattus norvegicus [1]; [7]) [mg/kg] | ED50 (Rattus norvegicus [2]; [8]) [mg/kg] | also measured
CN(C)c1ncnc2c1ncn2Cc1cccc(C#N)c1 | 13 | – | –
O=CN(c1ncnc2c1ncn2C1CC1)C1CC1 | 2.4 | 7.4 | –
CN(C)c1ncnc2c1ncn2C | – | – | inhibition in vivo at 25 mg/kg (Rattus norvegicus [3]): 30%
c1nc(N2CCC2)c2ncn(CC3CC3)c2n1 | – | – | inhibition in vivo at 25 mg/kg (Rattus norvegicus [3]): 30%
Nc1nc(NC2CC2)c2ncn(CC3CC3)c2n1 | 9 | – | inhibition in vivo at 25 mg/kg (Rattus norvegicus [5]): 26%
CN(C)c1ncnc2c1ncn2CC1CCCCC1 | – | – | inhibition in vivo at 25 mg/kg (Rattus norvegicus [3]): 0%
O=CN(c1ncnc2c1ncn2CC1CCC1)C1CC1 | 7 | – | –
CCCOc1nc(NC2CC2)c2ncn(CC3CC3)c2n1 | 2.5 | 2.5 | –
CC(C)n1cnc2c(N(C)C)ncnc21 | 11 | 15 | –
CCNc1nc(NC2CC2)c2ncn(CC3CC3)c2n1 | 9 | – | ED50 (Rattus norvegicus [4]): 11 mg/kg
CSc1nc(NC2CC2)c2ncn(CC3CC3)c2n1 | 5 | – | –
c1nc(NC2CC2)c2ncn(C3CC3)c2n1 | 4.5 | 20 | –
CN(c1ncnc2c1ncn2C1CC1)C1CC1 | 4.5 | 12.5 | –
CN(C)c1ncnc2c1ncn2Cc1ccccc1[N+](=O)[O-] | – | – | inhibition in vivo at 25 mg/kg (Rattus norvegicus [3]): 0%
Nc1ncnc2c1ncn2CC1CC1 | 20 | – | –
CC(C)Cn1cnc2c(N(C)C)ncnc21 | 5 | 22 | –
CN(C)c1ncnc2c1ncn2CC1CC1 | 4.5 | 17 | –
CN(C)c1ncnc2c1ncn2C1CCCCC1 | – | – | inhibition in vivo at 25 mg/kg (Rattus norvegicus [3]): 70%
c1nc(NC2CC2)c2ncn(CC3CCC3)c2n1 | 10 | 44 | –
c1nc(NC2CC2)c2ncn(CC3CC3)c2n1 | 4 | 12 | –
CCOc1nc(NC2CC2)c2ncn(CC3CC3)c2n1 | 0.8 | 4 | –
CC(C)Cn1cnc2c(NC3CC3)ncnc21 | 10 | – | inhibition in vivo at 25 mg/kg (Rattus norvegicus [5]): 0%
CC(C)(C)Nc1ncnc2c1ncn2CC1CC1 | – | – | inhibition in vivo at 25 mg/kg (Rattus norvegicus [3]): 0%
CCCNc1ncnc2c1ncn2CC1CC1 | – | – | inhibition in vivo at 25 mg/kg (Rattus norvegicus [3]): 0%

Reference: ChEMBL document CHEMBL1130214, “6-(alkylamino)-9-alkylpurines. A new class of potential antipsychotic agents” (1997)
